SR-BI DiI-HDL act = activators of SR-BI mediated HDL lipid uptake. hit rate 0.096% among 320,000. CHO ldlA[mSR-BI] cells, DiI-HDL uptake fluorescence, 3 h; 100 = double the neutral-control signal. activation, % at 12.5 µM. AID 504775;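 active means mean replicate activation of at least 60% and every replicate at or above 60%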
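System: CHO ldlA[mSR-BI] cells / Medium: HEPES-buffered (25 mM, pH 7.4) F12 plus 0.5% BSA / Probe or stimulus: labelled HDL, 10 µg/mL / Doses: single compound concentration, delivered by pin transfer / Schedule: 3 h, 37 °C / Measured by: DiI fluorescence, bottom read / Measure: cell-associated DiI fluorescence as measure of HDL uptake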
CAL PDZ FP-1 = CAL PDZ (human) peptide binding inhibition; Q9HD26; purified CAL PDZ, TMR-peptide fluorescence polarization, 1 h; inhibition, % at 24.9 µM; hit rate 0.92% among 300,000;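 active means mean inhibition of at least 30% with at least half of replicates also reaching 30%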
miR-122 sensor = miR-122 inhibition in Huh7 cells; Huh7 miR-122 Renilla luciferase sensor, 48 h; neutral wells = 0, positive control = 100; activation (reporter increase), % at 12.5 µM; hit rate 0.3% among 340,000; AID 602342;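 active means mean replicate activation score at least 90 and every replicate individually at or above 90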;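 further: higher luciferase means less miR-122 activity so hits act as miR-122 inhibitors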
CAL PDZ FP-2 = inhibitors of human CAL PDZ peptide binding; Q9HD26; purified CAL PDZ, TMR-peptide fluorescence polarization, 1 h; inhibition, % at 20 µM; hit rate 0.02% among 330,000; AID 504414;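 active means highest replicate inhibition of at least 40%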
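System: tagged CAL PDZ domain. Schedule: 1 h room-temperature incubation prior to read. Signal: fluorescence polarization (mP). Measure: percent inhibition from loss of millipolarization.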
ARNT-TACC3 inh = ARNT/TACC3 interaction disruption; Q9Y6A5; AlphaScreen His-ARNT PAS-B/GST-TACC3 binding, luminescence; TACC3 fragment carries E629A point mutation; inhibition, % at 9.99 µM; hit rate 0.66% among 390,000;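 active means mean inhibition of replicates at least 50% and at least half of replicates each reaching 50%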
SR-BI DiI inh = inhibitors of mouse SR-BI mediated HDL lipid uptake; inhibition, % at 12.5 µM; Q61009; hit rate 0.96% among 320,000; ldlA[mSR-BI] CHO cells, DiI-HDL uptake fluorescence, 3 h;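 active means mean replicate inhibition of at least 70% and a set share of replicates each scoring 70 or more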
Target sequence (Q61009 whole entry, looked up): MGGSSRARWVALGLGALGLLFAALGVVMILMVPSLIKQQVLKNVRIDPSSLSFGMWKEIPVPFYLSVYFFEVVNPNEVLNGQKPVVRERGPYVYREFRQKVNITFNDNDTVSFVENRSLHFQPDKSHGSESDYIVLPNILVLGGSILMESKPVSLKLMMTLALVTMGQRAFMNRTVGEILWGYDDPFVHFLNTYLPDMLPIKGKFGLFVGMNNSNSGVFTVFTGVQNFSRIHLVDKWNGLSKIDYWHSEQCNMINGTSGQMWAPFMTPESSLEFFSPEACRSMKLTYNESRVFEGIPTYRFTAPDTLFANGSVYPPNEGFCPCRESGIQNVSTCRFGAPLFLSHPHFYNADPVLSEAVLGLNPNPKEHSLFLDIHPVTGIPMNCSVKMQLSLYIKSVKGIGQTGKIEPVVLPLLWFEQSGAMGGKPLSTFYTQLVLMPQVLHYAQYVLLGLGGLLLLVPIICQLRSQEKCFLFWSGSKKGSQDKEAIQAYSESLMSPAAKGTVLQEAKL
Hits are given with their value; i = inactive; nt = not tested or not shown; + = active, no number; [ ] = dose if it differs, or a comment. A selection: hits, their analogues and other compounds. The true share with any hit is near 2.1%.

SMILES	SR-BI DiI-HDL act	CAL PDZ FP-1	miR-122 sensor	CAL PDZ FP-2	ARNT-TACC3 inh	SR-BI DiI inh
CC(=O)N(C)C[C@H]1[C@H](c2ccc(-c3cccnc3)cc2)[C@@H](CO)N1C(=O)C1CC1	nt	nt	125[16.7 µM]	nt	i	nt
O=C(c1ccccn1)N1C[C@H]2[C@@H](c3ccccc31)[C@H](CO)N2C(=O)C1CCCC1	nt	nt	i	nt	i	nt
C[C@H]1CN([C@@H](C)CO)S(=O)(=O)c2ccc(-c3ccc(F)cc3)cc2O[C@H]1CN(C)C(=O)C1CC1	nt	nt	i	nt	nt	nt
CCC(C)c1ccccc1N1CC(C(=O)N2CCN(c3ccccc3)CC2)CC1=O (stereo not drawn)	i	i	nt	i	i	i
CCCCOc1ccc(-c2nnc(N)s2)cc1	i	i	nt	i	i	i
COc1ccc(OCC(=O)N2CCN(c3nnc(-c4ccc(C)cc4)c4ccccc34)CC2)cc1	i	i	i	i	i	77
CC(C)OCCCN1CC(=O)N2C(c3cccc([N+](=O)[O-])c3)c3[nH]c4ccccc4c3C[C@H]2C1=O (stereo partly drawn)	i	i	i	i	i	81.0
COc1cccc(-c2ccc3c(c2)O[C@H](CN(C)C(=O)C2CC2)[C@H](C)CN([C@@H](C)CO)S3(=O)=O)c1	nt	nt	i	nt	i	nt
CC(C)c1ccc(NC(=S)NCc2cccs2)cc1	i	i	102	i	i	i
CC(C)NC(=O)N(C)C[C@@H]1Oc2ccc(NS(=O)(=O)c3ccc(Cl)cc3)cc2CC(=O)N([C@H](C)CO)C[C@H]1C	nt	nt	i	nt	i	nt
FC(F)(F)c1cccc(Cc2noc(CN3CCSCC3)n2)c1	i	i	nt	i	i	i
CCOC(=O)c1ccc(-n2[nH]c(-c3ccccc3)cc2=O)cc1	i	i	i	i	i	i
COc1ccccc1-c1nnc(SC(C(=O)c2c[nH]c3ccccc23)c2ccccc2)n1C (stereo not drawn)	i	i	nt	i	i	i
C[C@H](CO)N1C[C@H](C)[C@@H](CN(C)S(=O)(=O)c2cn(C)cn2)Oc2ccc(NS(=O)(=O)c3ccc(Cl)cc3)cc2CC1=O	nt	nt	i	nt	i	nt
CC(C)NC(=O)NCC[C@H]1CC[C@H](NS(=O)(=O)c2ccc(-c3ccccc3)cc2)[C@H](CO)O1	nt	nt	nt	nt	i	nt
Cc1ccc(S(=O)(=O)N[C@H]2CC[C@H](CCNC(=O)c3ccc4c(c3)OCO4)O[C@@H]2CO)cc1	nt	nt	nt	nt	i	nt
COc1ccccc1C(=O)COC(=O)c1cccc(-n2cnnn2)c1	i	i	i	i	i	i
C[C@H](CO)N1C[C@H](C)[C@@H](CN(C)C(=O)Cc2cccnc2)Oc2ncc(-c3ccccc3)cc2C1=O	nt	nt	i	nt	i	nt
COc1cc(-c2ccc3sc(-c4ccsc4)c(C#CCO)c3c2)cc(OC)c1OC	i	i	i	i	i	i
Oc1ccc(/C=N/n2c(-c3ccco3)csc2=Nc2cccnc2)c(O)c1	i	i	i	i	64	i
Cc1ccc(N(C)S(=O)(=O)c2c[nH]c3ccc([N+](=O)[O-])cc23)cc1	i	i	110	i	i	i
Cc1ccc(C(C(=O)NCc2ccccc2)N(Cc2cccs2)C(=O)c2ccc3c(c2)OCCO3)cc1 (stereo not drawn)	i	i	nt	i	i	i
C[C@@H]1CN([C@H](C)CO)C(=O)CCCn2cc(nn2)CO[C@@H]1CN(C)S(=O)(=O)c1ccc(Cl)cc1	nt	nt	i	nt	i	nt
COCc1cn(CC[C@H]2CC[C@@H](NC(=O)Nc3ccc4c(c3)OCO4)[C@H](CO)O2)nn1	nt	nt	nt	nt	i	nt
COc1ccc(S(=O)(=O)N2CCOC2CNC(=O)C(=O)NCc2ccncc2)cc1 (stereo not drawn)	i	+	nt	i	i	i
SMILES	SR-BI DiI-HDL act	CAL PDZ FP-1	miR-122 sensor	CAL PDZ FP-2	ARNT-TACC3 inh	SR-BI DiI inh
CCC(=O)N1C[C@@H]2[C@H](c3ccccc31)[C@@H](CO)N2Cc1ccccc1F	nt	nt	i	nt	i	nt
COc1ccccc1C(=O)Nc1ccc2c(c1)C(=O)N(C)[C@H]1CC[C@H](CC(=O)NCc3ccc(Cl)c(Cl)c3)O[C@H]1CO2	nt	nt	308[16.7 µM]	nt	i	nt
C=CCN=c1scc(-c2ccco2)n1/N=C/c1ccc(O)c(O)c1O	nt	i	nt	i	49	nt
CN1c2ccc(-c3cccc(F)c3)cc2[C@H]2[C@H](CCN2C(=O)c2ccccc2F)[C@H]1CO	nt	nt	107[16.7 µM]	nt	i	nt
CC(C)NC(=O)N(C)C[C@@H]1Oc2cc(C#Cc3ccccn3)ccc2S(=O)(=O)N([C@@H](C)CO)C[C@@H]1C	nt	nt	i	nt	i	nt
CCCN(CCC)Cc1c(C(=O)N/N=C/C(C)=C\c2ccco2)nnn1-c1nonc1N	i	66	i	i	i	i
COc1ccc(S(=O)(=O)N[C@H]2C=C[C@H](CC(=O)NCCc3ccncc3)O[C@@H]2CO)cc1	nt	nt	nt	nt	i	nt
S=c1[nH]nc(-c2ccccn2)n1/N=C/c1ccc(-c2ccccc2Cl)o1	i	i	nt	i	55.8	i
CC1CCN(C(=O)C(C)Sc2nc(-c3ccccc3)cc(C(F)(F)F)n2)CC1 (stereo not drawn)	i	i	i	i	i	86.9
CC(=O)Nc1ccc(NC(=O)Nc2ccc3c(c2)N(C)C(=O)CS3)cc1	i	i	nt	i	nt	i
O=C(C[C@H]1CC[C@H](NC(=O)Nc2cc(F)ccc2F)[C@@H](CO)O1)NCc1ccccn1	nt	nt	i	nt	i	nt
CCSc1nc2cc(OC)c(OC)cc2c(=O)n1CCc1ccccc1	i	nt	i	i	i	71
COC(=O)c1cc(S(=O)(=O)Nc2ccsc2C(=O)OC)oc1C	i	32.9	i	i	i	i
Cc1ccc(C(=O)NC2CCCN(c3ccc(C(F)(F)F)cn3)C2)cn1 (stereo not drawn)	i	45	nt	i	i	i
C[C@H]1CN([C@@H](C)CO)C(=O)c2cccc(NS(=O)(=O)c3ccccc3)c2O[C@H]1CN(C)C(=O)Nc1ccc2c(c1)OCO2	nt	nt	i	nt	i	nt
O=[N+]([O-])c1cc(Cl)c2cccnc2c1O	i	i	i	i	46.0	i
COC(=O)c1ccc(-c2ccc(C(c3c(C)[nH][nH]c3=O)c3c(C)[nH][nH]c3=O)o2)cc1	i	i	i	i	i	i
O=C(C[C@H]1CC[C@@H]2[C@H](COC[C@H](O)CN2C(=O)c2ccccn2)O1)N1CCN(c2ccccc2)CC1	nt	nt	i	nt	i	nt
O=C(C[C@@H]1CC[C@@H]2[C@H](COC[C@@H](O)CN2Cc2cccc(Cl)c2)O1)N1CCOCC1	nt	nt	i	nt	i	nt
CCCn1nc(NS(=O)(=O)c2ccccc2)c2cc3ccccc3nc21	i	58	i	i	i	i
Cc1noc(C)c1S(=O)(=O)Nc1ccc2c(c1)C(=O)N([C@@H](C)CO)C[C@@H](C)[C@@H](CN(C)S(=O)(=O)c1ccc(F)cc1)OCCCC[C@@H](C)O2	nt	nt	i	nt	i	nt
COc1cc([N+](=O)[O-])cc(/C=N/NC(=O)c2cc(-c3ccccc3)nc3ccccc23)c1O	i	i	i	i	i	117
CC(=O)c1c(C)[nH]c(C(=O)Nc2ccc(Cl)c(S(=O)(=O)N(C)C)c2)c1C	i	i	nt	i	i	82
